The source of these data is ChEMBL document CHEMBL4007413, “Replacing d-Glucosamine with Its l-Enantiomer in Glycosylated Antitumor Ether Lipids (GAELs) Retains Cytotoxic Effects against Epithelial Cancer Cells and Cancer Stem Cells” (J Med Chem, 2017).

Usually CC50 stands for the concentration giving 50% cytotoxicity.

The test system of series [1] is BT-474. The series is described as follows: Cytotoxicity against human BT474 cells assessed as decrease in cell viability after 48 hrs by MTS assay. Particulars: for CC50: BT-474, 48 h. The class given is functional. The essentials: (§1)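 Cells were seeded at equal numbers and, after 24 h, exposed to compounds (0–30 µM) for 48 h. MTS reagent (20% v/v) was then added for 1–4 h, and OD490 was read. Cell-free medium wells served as blanks. Media were DMEM/F12 + 10% FBS for BT-474; DMEM + 10% FBS for DU-145 and MDA-MB-231; and DMEM + 10% FBS + 2.5% horse serum for MiaPaCa-2. Values are mean ± SD, n=6.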

A further series has as its system MIA PaCa-2. The series is described as follows: Cytotoxicity against human MIAPaCa2 cells assessed as decrease in cell viability after 48 hrs by MTS assay. The class given is functional. Particulars: for CC50: MIA PaCa-2, 48 h. The essentials: as §1
A general note: Formazan colour is commonly taken as a measure of viable cells.

In series [2] the test system is DU-145. Put plainly: Cytotoxicity against human DU145 cells assessed as decrease in cell viability after 48 hrs by MTS assay. The format is functional. Particulars: for CC50: DU-145, 48 h. The procedure, abridged:
as §1

The test system of another series is MDA-MB-231. The series is described as follows: Cytotoxicity against human MDA-MB-231 cells assessed as decrease in cell viability after 48 hrs by MTS assay. The class given is functional. Particulars: for CC50: MDA-MB-231, 48 h. The procedure, abridged:
as §1

In series [3] the test system is BT-474. Put plainly: Cytotoxicity against cancer stem cells derived from human BT474 cells assessed as cancer stem cell death at 20 uM after 3 days by MTS assay. The format is functional. The procedure, abridged: (§2)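 CSCs were isolated from BT-474 using ALDH1 activity as the stemness marker. They were grown in ultra-low adhesion wells for 4 days to form spheroids. Spheroids were then exposed to compounds (0–20 µM) for 3 days. Viability was read by MTS assay and expressed as % of untreated control.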

The test system of series [4] is BT-474. Put plainly: Disruption of cancer stem cells spheroids derived from human BT474 cells at 7.5 uM after 3 days by microscopic analysis. The class given is functional, cell-based. The procedure, abridged: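 Equal numbers of ALDH1-selected BT-474 cancer stem cells were seeded in ultra-low adhesion wells and grown to form spheroids. Spheroids were incubated with or without compound for 3 days. Spheroid integrity was judged by microscopic imaging at ×10.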

The test system of series [5] is BT-474. Put plainly: Cytotoxicity against cancer stem cells derived from human BT474 cells assessed as cancer stem cell death at 7.5 uM after 3 days by MTS assay. The format is functional. The essentials:
as §2

Series [6] is described as follows: Stability in bovine liver extracts assessed as bovine liver glycosidase mediated compound cleavage by TLC analysis. Particulars: cattle. The class given is ADME, Bos taurus. The essentials:
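A bovine liver glycosidase fraction in 0.05 M sodium citrate pH 5.0 was combined with 0.2 M citrate pH 4.4 buffer, substrate (30 mM stock) and Triton X-100 (10% stock) for solubilization. Controls were no enzyme and a β-D-glucose-based GAEL. After 1 h, methanol was added, the mixture was centrifuged, and the supernatant was analysed by TLC. Run in quadruplicate.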

Series [7] deals with BT-474. Put plainly: Disruption of cancer stem cells spheroids derived from human BT474 cells at >=7.5 uM after 3 days by microscopic analysis. The format is functional, cell-based. The procedure, abridged:
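Cancer stem cells were isolated from BT-474 by ALDH1 activity. Equal numbers were seeded in ultra-low-adhesion wells and grown to spheroids. Spheroids were then incubated with or without compounds for 3 days. Spheroid integrity was assessed by light microscopy (×10). Viability was measured in parallel by MTS.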

The subject of a further series is Erythrocyte. The series is described as follows: Induction of hemolysis in sheep erythrocytes at 30 uM after 30 mins by spectrophotometric analysis. The class given is functional, Ovis aries.
Series [8] deals with DU-145. The series is described as follows: Induction of membrane lysis in human DU145 cells at 0.01% after 10 mins by EthD-1 staining based fluorescence microscopic analysis.

Active and inactive are the calls of the source. The calls are words filed in the database; no cut-off is given here. Some results are limits rather than exact numbers.

Turning to `CC[C@@H](C(=O)[C@@H](C)[C@@H](O)[C@H](C)[C@@H]1O[C@@H]([C@@H](CC)C(=O)O)CC[C@@H]1C)[C@H]1O[C@]2(C=C[C@@H](O)[C@]3(CC[C@@](C)([C@H]4CC[C@](O)(CC)[C@H](C)O4)O3)O2)[C@H](C)C[C@@H]1C` [SALINOMYCIN], the result in the series with BT-474 [1], in the series on MIA PaCa-2, in the series on DU-145 [2] and with MDA-MB-231 was Active. The Activity came out at 87% with BT-474 [3] and 60% in the series with BT-474 [5]. In the series on BT-474 [4], the result was inactive.

For the compound `CCCCCCCCCCCCCCCCOC[C@H](CO[C@@H]1O[C@H](CO)[C@@H](O)[C@H](O)[C@H]1N)OC`, the Stability result in series [6] is “Stable”. Besides, the outcome in the series on BT-474 [7] was Active. The CC50 with BT-474 [1], in the series on MIA PaCa-2, in the series with DU-145 [2] and in the series on MDA-MB-231 was 6.5 to 13 µM throughout. The compound also displayed an Activity with Erythrocyte below 5%.

Regarding `CCCCCCCCCCCCCCCCOC[C@H](CO[C@H]1O[C@H](CO)[C@@H](O)[C@H](O)[C@H]1N)OC`, the CC50 in the series on BT-474 [1], in the series with MIA PaCa-2, in the series on DU-145 [2] and with MDA-MB-231 was 6 to 10.5 µM each time.

With `CC(C)(C)CC(C)(C)c1ccc(OCCOCCOCCOCCOCCOCCOCCOCCOCCOCCO)cc1`, in the series with DU-145 [8], the result was Active.
